Reference: article PMC3835248 (Journal of the American Heart Association: Cardiovascular …, 2013)
Entries after “also recorded” stand apart in the source; their conditions may differ.

Legend:
IκBα = test: Half-life of endogenous IκBα in Jurkat T cells; type: cell-based, human; conditions: 1 μmol/L 30 minutes before cycloheximide, PMA/Iono-stimulated Jurkat
Outline: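 Jurkat T cells given cycloheximide 10 μg/mL. 30 min later, left unstimulated or given PMA 5 nmol/L plus ionomycin 2 μmol/L. Parallel samples had epoxomicin 1 μmol/L 30 min before cycloheximide. Cells sampled at […]; two-step hypotonic NP-40/0.45 mol/L NaCl lysates. Infrared quantitative immunoblot; signal normalised to β-actin, expressed as % of t0; mean±SD of ≥3 experiments.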

importins α = test: Competition of biotinylated peptides with native auto-inhibitory regions; type: binding, human; conditions: biotinylated peptide, Jurkat lysate, pull-down
Outline: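 Biotinylated peptides of importin α1, α3, α4, α5 and α7 auto-inhibitory regions, with biotinylated NLS and mutant NLS peptides, each added separately to whole-cell lysate of Jurkat T cells. Per pull-down protocol: 10 nmols peptide, lysate 1.5 mg/mL total protein, overnight. Complexes captured on streptavidin beads; importins detected by immunoblot.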

GST-tagged Imp α5 ΔIBB = GST-tagged Imp α5 ΔIBB (Homo sapiens, UniProt P52294); test: Bio-Layer Interferometry; type: binding
Outline: (§1)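 Human importin α1 or α5 lacking the importin-β-binding domain (aa 1-100), GST-tagged, expressed in E. coli BL21(DE3)-RIL as inclusion bodies. Refolded, GST-affinity purified and dialysed into pH 7.0 "intracellular" buffer. Biotinylated peptide (5 nmol/L) loaded on streptavidin biosensors, 10 min, 37°C. Protein at 50–200 nmol/L, 30°C, with GST alone as control. Association 15 min, dissociation 15 min; curves fitted 1:1 or 2:1; 3 independent experiments.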

GST-tagged Imp α1 ΔIBB = test: Bio-Layer Interferometry; type: binding, human
Outline: as §1

Imp α1 [1] = test: Importin binding; set-up: species or system human
Outline: (§2)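 Biotinylated peptides (N-terminal biotin, 5-Gly spacer), 10 nmols, incubated overnight with whole-cell lysates of unstimulated Jurkat, HeLa S3 or EA.hy926 cells (Jurkat at 1.5 mg/mL total protein). Captured on streptavidin beads; immunoblotted for importins α1, α3, α4, α5, α7, β1, with GAPDH as nonspecific control. Binding strength judged from pulled-down versus lysate amount, alongside GAPDH-normalised importin abundance per cell type.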

Imp α3 = test: Importin binding; set-up: species or system human; conditions: HeLa S3 lysate compared to other cell types
Outline: as §2

Imp α4 [2] = test: Importin binding; set-up: species or system human; conditions: Jurkat T cell lysate compared to HeLa S3 and EA.hy926
Outline: as §2

Imp α5 [3] = test: Importin binding; set-up: species or system human
Outline: as §2

Imp α7 = test: Importin binding; set-up: species or system human; conditions: biotinylated peptide, whole cell lysates, SA-bead pull-down, immunoblot
Outline: as §2

Imp α5 [4] = test: Competition binding assay, Imp α5; set-up: species or system human; conditions: free N50 0-300 μmol/L, Jurkat lysate
Outline: (§3)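 Unlabelled N50 (0, 10, 30, 100, 300 μmol/L) incubated overnight at 4°C with unstimulated Jurkat lysate at 1.5, 0.3 or 0.05 mg/mL total protein. Unbound importins then pulled down with biotinylated N50 on streptavidin beads and quantified by immunoblot. Bead-bound signal without competitor set to 100%; percentage remaining per concentration, mean±SD of 3 independent experiments.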

Imp α1 [5] = test: Competition binding assay, Imp α1; set-up: species or system human; conditions: free N50 0-300 μmol/L, Jurkat lysate 1.5 mg/mL
Outline: as §3

Imp α4 [6] = test: Competition binding assay, Imp α4; set-up: species or system human; conditions: free N50 0-300 μmol/L, Jurkat lysate 1.5 mg/mL
Outline: as §3

GST-tagged Imp α5 ΔIBB, sequence (P52294 101-538 limits assumed, stated change not applied): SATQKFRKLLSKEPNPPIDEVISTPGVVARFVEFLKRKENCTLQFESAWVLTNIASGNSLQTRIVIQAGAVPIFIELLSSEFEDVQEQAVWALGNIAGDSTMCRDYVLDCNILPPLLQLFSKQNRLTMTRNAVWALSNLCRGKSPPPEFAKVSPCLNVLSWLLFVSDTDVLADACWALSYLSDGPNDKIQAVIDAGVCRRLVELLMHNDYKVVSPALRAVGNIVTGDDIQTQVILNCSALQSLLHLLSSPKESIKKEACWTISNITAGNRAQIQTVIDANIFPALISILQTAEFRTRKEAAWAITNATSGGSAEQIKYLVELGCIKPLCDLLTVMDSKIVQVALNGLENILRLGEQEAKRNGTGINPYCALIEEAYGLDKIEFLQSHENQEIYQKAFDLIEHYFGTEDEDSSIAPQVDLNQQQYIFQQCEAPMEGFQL

Question: `CC[C@H](C)[C@H](NC(=O)[C@H]([C@@H](C)CC)N(C)C(C)=O)C(=O)N[C@H](C(=O)N[C@@H](CC(C)C)C(=O)[C@@]1(C)CO1)[C@@H](C)O` [epoxomicin] was tested. Which “effect on turnover of IκBα” value (IκBα) did it give?
Answer: drastically slowed turnover

Question: How did the “competition with native ARs of importins α” value (importins α) turn out when IQLRKQKREQQLFKRRNVELI [AR7] was run?
Answer: successfully competed with native ARs of all importins α, including its own

Question: How did the “BLI response with Imp α5” value (GST-tagged Imp α5 ΔIBB; biotinylated peptide immobilized, Imp α5 ΔIBB 200 nmol/L) turn out when VQRDEQKLMP [N50M] was run?
Answer: at the background level

Question: And the “BLI response with Imp α1” value (GST-tagged Imp α1 ΔIBB; biotinylated peptide immobilized, Imp α1 ΔIBB 200 nmol/L)?
Answer: at the background level

Question: Which “relative strength of interaction with Imp α1” value (Imp α1 [1]; EA.hy926 lysate compared to Jurkat T cells) does the source give for VQRKRQKLMP [N50] here?
Answer: weaker

Question: What about the “relative strength of interaction with Imp α1” value (Imp α1 [1]; HeLa S3 lysate compared to Jurkat T cells) of the same compound?
Answer: weaker

Question: What about the “relative strength of interaction with Imp α3” value (Imp α3) of the same compound?
Answer: stronger

Question: What about the “relative strength of interaction with Imp α4” value (Imp α4 [2]) of the same compound?
Answer: stronger

Question: And the “relative strength of interaction with Imp α5” value (Imp α5 [3]; all 3 cell types (Jurkat, HeLa S3, EA.hy926))?
Answer: similarly strong in all 3 cell types

Question: And the “relative amount of Imp α5 bound to biotinylated N50” value (Imp α5 [3]; compared with any of the other detected proteins)?
Answer: strikingly higher than any of the other detected proteins

Question: What about the “interaction with Imp α7” value (Imp α7) of the same compound?
Answer: inability to detect any interactions; also recorded: inaccessible to this peptide

Question: What about the “inhibition of Imp α5 binding to immobilized N50, in words” value (Imp α5 [4]) of the same compound?
Answer: tightly controlled by unlabeled peptide in all lysate total protein concentrations; also recorded: concentration dependent

Question: And the “inhibition of Imp α1 binding to immobilized N50, in words” value (Imp α1 [5])?
Answer: slightly inhibited; also recorded: do not substantially inhibit binding

Question: And the “inhibition of Imp α4 binding to immobilized N50, in words” value (Imp α4 [6])?
Answer: slightly inhibited; also recorded: do not substantially inhibit binding

Question: And the “binding to Imp α5, in words” value (GST-tagged Imp α5 ΔIBB; BLI)?
Answer: specific, high‐affinity binding; also recorded: preferential and specific binding

Question: And the “maximum response with Imp α5 relative to maximum response with Imp α1” value (GST-tagged Imp α5 ΔIBB; BLI, normalized by subtracting GST)?
Answer: more than 20 fold

Question: And the “binding to Imp α1, in words” value (GST-tagged Imp α1 ΔIBB; BLI)?
Answer: not Imp α1; also recorded: nonspecific; also recorded: low affinity

Question: And the “competition with native ARs of importins α” value (importins α)?
Answer: successfully competes
